Values after ≈ are worked out from the molar mass of the structure shown. Active and inactive are the calls of the source. The rule behind the calls is not given here.
Key:
Cell membrane [1] = assay: Induction of cell membrane depolarization in Escherichia coli assessed as increase in fluorescence intensity at 3 times of MIC measured up to 15 hrs by DiSC3-5 dye based fluorescence analysis; type: subcellular
How it was run: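 Mid-log E. coli (6 h culture) was resuspended in 100 mM KCl, 5 mM HEPES pH 7.3 and 5 mM glucose (1:1:1). Cells were loaded with DiSC3(5) at 8 μM final for 80 min at 37 °C, then exposed to 3× MIC. Fluorescence was read at ex 622 nm / em 670 nm, with a water control.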

Staphylococcus aureus [2] = assay: Antibiofilm activity against Methicillin-resistant Staphylococcus aureus assessed as reduction in number of viable cells at 2 times MIC incubated for 24 hrs; type: functional, organism-based
How it was run: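 Biofilm eradication: mid-log MRSA at 2 × 10^6 CFU mL-1 grown 48 h to form biofilms, then washed with PBS. Biofilms exposed to compound at MIC, 2× or 3× MIC for 24 h; medium-only control. Biofilms dispersed with trypsin–EDTA, serial 10-fold dilutions plated, colonies counted after 24 h, expressed as log10 CFU mL-1.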

Staphylococcus aureus [3] = assay: Drug resistance, ratio of MIC for Staphylococcus aureus after 15 days to MIC for Staphylococcus aureus after initial exposure; type: functional; settings: time 15 day
How it was run: (§1)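 Resistance development: MRSA serially subcultured in fresh medium starting from the initial MIC. MIC reassessed every 24 h over 24 days, alongside a reference antibiotic given in twofold dilutions.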

Escherichia coli [4] = assay: Antibacterial activity against drug sensitive Escherichia coli DH5alpha assessed as reduction in bacterial growth by broth microdilution method; type: functional
How it was run: (§2)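 MICs were determined by standard twofold serial broth microdilution in lysogeny broth (LB) medium.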

Staphylococcus aureus [5] = assay: Antibacterial activity against drug sensitive Staphylococcus aureus RN4220 assessed as reduction in bacterial growth by broth microdilution method; type: functional; how it was run: as §2
Staphylococcus aureus [6] = assay: Antibacterial activity against methicillin-resistant Staphylococcus aureus assessed as increase in number of bacteria at 2 times MIC measured at 3 hrs; type: functional, organism-based
How it was run: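 Cells washed three times in sterile saline by centrifugation, moved to fresh TSB at 37 °C. Viable counts plated on TSB agar at 2–17 h. PCE = t − c, the time for a 1-log rise in treated versus control. Run twice.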

Staphylococcus aureus [7] = assay: Antibacterial activity against methicillin-resistant Staphylococcus aureus assessed as effect on viable bacterial growth measured after 24 hrs; type: functional, organism-based
Staphylococcus aureus [8] = assay: Antibacterial activity against methicillin-resistant Staphylococcus aureus measured for 9 days; type: functional, organism-based; settings: time 9.0 day; how it was run: as §1
Cell membrane [9] = assay: Induction of cell membrane depolarization in methicillin-resistant Staphylococcus aureus assessed as increase in fluorescence intensity at 3 times of MIC measured up to 15 hrs by DiSC3-5 dye based fluorescence analysis; type: subcellular
How it was run: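 Membrane potential assay. Mid-log MRSA (6 h growth) pelleted and resuspended in 100 mM KCl, 5 mM HEPES (pH 7.3) and 5 mM glucose (1:1:1). Mixed with DiSC3(5) at 8 μM final and preincubated 40 min at 37 °C. Compound added at 3× MIC, water control. Fluorescence read at ex 622 / em 670 nm.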

Staphylococcus aureus [10] = assay: Bactericidal activity against methicillin-resistant Staphylococcus aureus assessed as reduction in colony forming unit at 3 times MIC […] by time kill assay; type: functional
Escherichia coli [11] = assay: Antibacterial activity against Escherichia coli measured for 15 days; type: functional, organism-based; settings: time 15.0 day
How it was run: (§3)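 E. coli was serially subcultured in fresh medium, starting from the initial MIC. The MIC was redetermined every 24 h. A reference antibiotic was tested in parallel by twofold dilution. The regimen ran for 24 days in total.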

Klebsiella pneumoniae = assay: Antibacterial activity against drug-resistant Klebsiella pneumoniae assessed as reduction in bacterial growth by broth microdilution method; type: functional
How it was run: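 Twofold serial dilution (microdilution) MIC in lysogeny broth (LB) medium against drug-resistant strains: MRSA USA300, vancomycin-resistant Enterococci, Klebsiella pneumoniae.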

Bacillus subtilis = assay: Antibacterial activity against drug sensitive Bacillus subtilis 168 assessed as reduction in bacterial growth by broth microdilution method; type: functional; how it was run: as §2
Cell membrane [12] = assay: Induction of cell membrane integrity in methicillin-resistant Staphylococcus aureus assessed as increase in K+ efflux at 3 times MIC by absorption spectrophotometric analysis; type: subcellular
How it was run: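 K+ leakage: mid-log MRSA (6 h) resuspended in 10 mM HEPES (pH 7.3)/5 mM glucose at ~2 × 10^6 CFU mL-1. Incubated with compound at 3× MIC at 37 °C for various times, PBS control. Supernatant K+ measured by atomic absorption spectrophotometry. Duplicate.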

Pseudomonas aeruginosa = assay: Antibacterial activity against drug sensitive Pseudomonas aeruginosa PAO1 assessed as reduction in bacterial growth by broth microdilution method; type: functional; how it was run: as §2
Staphylococcus aureus [13] = assay: Antibacterial activity against methicillin-resistant Staphylococcus aureus assessed as reduction in viable bacterial count measured after 18 hrs; type: functional, organism-based
Escherichia coli [14] = assay: Antibiofilm activity against Escherichia coli assessed as reduction in number of viable cells at 4 times MIC incubated for 24 hrs; type: functional, organism-based
How it was run: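 E. coli was grown to mid-log phase and adjusted to 2 × 10^6 CFU mL−1. Biofilms were grown for 48 h, then the spent medium was removed and loose cells were washed off with PBS. Compound was added at MIC, 2× MIC or 4× MIC for 24 h, with a sterile-medium control. Biofilms were dispersed with trypsin–EDTA, 10-fold dilutions were plated, and colonies were counted after 24 h as log10 CFU mL−1.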

[15] = Cytotoxicity against human HK-2 cells assessed as inhibition of cell growth incubated for 24 hrs by MTT assay; type: toxicity, cell-based
How it was run: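 MTT assay with 24 h exposure of cells to the samples. IC50 is the concentration giving 50% growth inhibition, reported as mean ± S.D. of three independent experiments.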

Escherichia coli [16] = assay: Antibacterial activity against Escherichia coli measured for 9 days; type: functional, organism-based; settings: time 9.0 day; how it was run: as §3

SMILES: CC(C)(C)c1ccc(CCNc2nc3ccccc3nc2N)cc1
- Activity (Cell membrane [1]): Active
- Activity (Staphylococcus aureus [2]): Active
- Ratio (Staphylococcus aureus [3]): 3
- MIC (Escherichia coli [4]): 4 µg/mL (≈ 12.5 µM)
- MIC (Staphylococcus aureus [5]): 4 µg/mL (≈ 12.5 µM)
- Activity (Staphylococcus aureus [6]): Active
- Activity (Staphylococcus aureus [7]): Active
- Activity (Staphylococcus aureus [8]): Active
- Activity (Cell membrane [9]): Active
- Activity (Staphylococcus aureus [10]): >6 log10CFU/ml
- Activity (Escherichia coli [11]): Active
- MIC (Klebsiella pneumoniae): 128 µg/mL (≈ 399 µM)
- MIC (Bacillus subtilis): 8 µg/mL (≈ 25 µM)
- Activity (Cell membrane [12]): Active
- MIC (Pseudomonas aeruginosa): 64 µg/mL (≈ 200 µM)
- Activity (Staphylococcus aureus [13]): Dose-dependent-effect
- Activity (Escherichia coli [14]): Active
- IC50 at 24 h [15]: 146 µg/mL (≈ 454 µM)
- Activity (Escherichia coli [16]): Active

— ChEMBL document CHEMBL6177922, “Antibacterial activity of the structurally novel C-2 amine-substituted analogues based on quinoxaline” (RSC Med Chem, 2025)
